Tests used:
[1] = tested on: EI^WT; experiment: Enzyme kinetic assay; assay type: biochemical, E. coli; conditions: 37°C
Outline: (§1)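 Wild-type E. coli Enzyme I or its H189Q or H189A active-site mutant, expressed and purified. PEP hydrolysis to inorganic phosphate and pyruvate was followed spectrophotometrically at 37°C with a coupled phosphate-detection kit. Enzymatic velocities at varying PEP were fit to the Michaelis-Menten equation to give Km. For display, velocities were normalised to each fit's maximum velocity.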

[2] = tested on: EI^Q (H189Q); experiment: Enzyme kinetic assay; assay type: biochemical, E. coli; conditions: 37°C
Outline: as §1

[3] = tested on: EI^A (H189A); experiment: Enzyme kinetic assay; assay type: biochemical, E. coli; conditions: 37°C
Outline: as §1

[4] = tested on: isolated EIC; conditions: cited from earlier work

Work on `C=C(OP(=O)(O)O)C(=O)O` [PEP, phosphoenolpyruvate] yielded a Km [1] of roughly 330 µM, a Km [2] of roughly 130 µM and a Km [3] of less than 50 µM. The Km [4] was roughly 370 µM.

— PMC4293084 (Nature communications, 2015)
